Source: PMC12814486 (Bioorganic & medicinal chemistry, 2025)
≈ marks a conversion by molar mass, not a printed value.

Key:
[1] = Microsomal stability assay in liver microsomes; assay type: in vitro ADME; conditions: rat, pH 7.4
Summary of the method: (§1)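 Test compound was taken from a 1 mM DMSO stock. It was preincubated 5 min at 37 °C with liver microsomes in 0.1 M phosphate buffer, pH 7.4. Reaction was started with an NADPH regenerating system (glucose-6-phosphate, NADPH, glucose-6-phosphate dehydrogenase, MgCl2) and quenched with methanol at 0, 10, 20, 30 and 60 min. Samples were centrifuged and read by LC-MS SIM as peak area ratio to internal standard. k = negative slope of ln ratio vs time; CLint = k/P (P = protein concentration). Duplicates or triplicates were averaged.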

rat sEH = molecular target: T1, rat sEH (Rattus norvegicus, UniProt P80299); experiment: sEH inhibition assay; assay type: biochemical
T1 sequence (P80299 1-554): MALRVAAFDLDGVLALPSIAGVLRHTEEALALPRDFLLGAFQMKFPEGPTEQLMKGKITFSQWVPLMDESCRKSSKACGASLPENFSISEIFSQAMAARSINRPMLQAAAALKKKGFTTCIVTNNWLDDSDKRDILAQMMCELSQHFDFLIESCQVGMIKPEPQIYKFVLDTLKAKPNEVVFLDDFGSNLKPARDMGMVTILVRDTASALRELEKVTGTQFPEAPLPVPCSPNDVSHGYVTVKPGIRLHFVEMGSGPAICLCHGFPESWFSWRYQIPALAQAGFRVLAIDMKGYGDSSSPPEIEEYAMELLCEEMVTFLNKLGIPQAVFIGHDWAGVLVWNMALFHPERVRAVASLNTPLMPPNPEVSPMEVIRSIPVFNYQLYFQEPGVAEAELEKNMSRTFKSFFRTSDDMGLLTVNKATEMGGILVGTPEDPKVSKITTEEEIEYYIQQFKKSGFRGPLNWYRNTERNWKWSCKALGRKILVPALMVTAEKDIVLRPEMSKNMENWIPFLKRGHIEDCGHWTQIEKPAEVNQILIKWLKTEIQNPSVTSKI

5-HT2B = 5-HT2B (Homo sapiens, UniProt P41595); experiment: NIMH PDSP binding screen; conditions: read-out: Inhibition (%) 5-HT2B
Chain of 5-HT2B (P41595 whole entry, species assumed): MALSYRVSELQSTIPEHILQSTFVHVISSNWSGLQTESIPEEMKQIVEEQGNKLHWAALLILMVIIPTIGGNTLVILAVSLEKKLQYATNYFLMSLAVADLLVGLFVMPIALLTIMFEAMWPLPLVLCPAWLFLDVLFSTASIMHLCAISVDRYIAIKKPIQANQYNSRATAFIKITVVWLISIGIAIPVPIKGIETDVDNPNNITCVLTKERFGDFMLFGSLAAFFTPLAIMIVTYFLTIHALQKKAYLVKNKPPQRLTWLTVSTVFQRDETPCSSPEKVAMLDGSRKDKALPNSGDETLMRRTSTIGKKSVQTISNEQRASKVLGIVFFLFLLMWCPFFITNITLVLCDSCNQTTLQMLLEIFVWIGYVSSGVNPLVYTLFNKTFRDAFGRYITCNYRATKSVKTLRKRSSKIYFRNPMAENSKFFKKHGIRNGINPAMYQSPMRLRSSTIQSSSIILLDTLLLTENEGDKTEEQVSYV

human sEH = molecular target: T2, human sEH (Homo sapiens, UniProt P34913); experiment: sEH inhibition assay; assay type: biochemical
T2 sequence (P34913 1-555): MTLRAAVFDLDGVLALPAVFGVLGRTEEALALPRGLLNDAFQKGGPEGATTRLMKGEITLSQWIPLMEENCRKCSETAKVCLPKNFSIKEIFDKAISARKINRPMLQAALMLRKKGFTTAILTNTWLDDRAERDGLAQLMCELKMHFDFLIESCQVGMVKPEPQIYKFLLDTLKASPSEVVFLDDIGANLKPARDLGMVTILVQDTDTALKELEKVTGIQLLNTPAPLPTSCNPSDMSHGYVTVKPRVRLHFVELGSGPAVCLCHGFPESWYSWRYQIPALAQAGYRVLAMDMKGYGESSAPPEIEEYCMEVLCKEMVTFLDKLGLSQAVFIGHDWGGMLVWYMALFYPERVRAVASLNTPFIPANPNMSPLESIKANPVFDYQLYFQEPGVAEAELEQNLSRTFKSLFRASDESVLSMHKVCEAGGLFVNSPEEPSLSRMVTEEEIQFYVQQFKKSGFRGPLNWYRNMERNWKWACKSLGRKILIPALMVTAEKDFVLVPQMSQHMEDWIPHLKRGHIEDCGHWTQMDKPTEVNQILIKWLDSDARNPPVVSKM

human FAAH = molecular target: T3, human FAAH (Homo sapiens, UniProt O00519); experiment: FAAH inhibition assay; assay type: biochemical
T3 sequence (O00519 1-579): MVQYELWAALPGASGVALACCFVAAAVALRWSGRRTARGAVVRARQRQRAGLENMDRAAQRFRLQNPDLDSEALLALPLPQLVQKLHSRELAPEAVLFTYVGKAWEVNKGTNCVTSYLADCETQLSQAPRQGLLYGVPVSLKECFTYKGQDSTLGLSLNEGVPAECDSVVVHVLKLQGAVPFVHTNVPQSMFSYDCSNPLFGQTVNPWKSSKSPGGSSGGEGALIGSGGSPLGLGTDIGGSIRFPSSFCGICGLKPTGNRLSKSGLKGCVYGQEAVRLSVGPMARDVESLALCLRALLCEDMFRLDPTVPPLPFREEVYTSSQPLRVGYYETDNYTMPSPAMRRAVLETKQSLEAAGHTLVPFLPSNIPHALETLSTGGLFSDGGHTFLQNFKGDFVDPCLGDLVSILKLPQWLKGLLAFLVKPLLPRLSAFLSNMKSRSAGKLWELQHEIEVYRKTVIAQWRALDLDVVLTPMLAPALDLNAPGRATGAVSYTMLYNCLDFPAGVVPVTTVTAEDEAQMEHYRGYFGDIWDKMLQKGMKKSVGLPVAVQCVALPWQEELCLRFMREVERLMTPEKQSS

5-HT1B = 5-HT1B (Homo sapiens, UniProt P28222); experiment: NIMH PDSP binding screen; conditions: read-out: Inhibition (%) 5-HT1B
Chain of 5-HT1B (P28222 whole entry, species assumed): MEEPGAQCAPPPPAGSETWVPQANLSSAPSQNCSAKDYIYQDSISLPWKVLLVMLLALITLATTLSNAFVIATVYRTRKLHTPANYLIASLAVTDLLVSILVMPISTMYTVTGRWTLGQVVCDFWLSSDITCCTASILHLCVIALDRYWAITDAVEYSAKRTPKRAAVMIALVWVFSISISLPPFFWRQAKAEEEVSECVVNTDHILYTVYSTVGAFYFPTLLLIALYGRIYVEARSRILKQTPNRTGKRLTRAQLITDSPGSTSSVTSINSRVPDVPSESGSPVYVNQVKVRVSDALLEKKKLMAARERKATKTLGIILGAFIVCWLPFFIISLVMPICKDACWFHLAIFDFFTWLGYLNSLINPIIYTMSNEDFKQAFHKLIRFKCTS

Solubility assay = assay type: physicochemical; conditions: sodium phosphate buffer, pH 7.4, aqueous buffer, kinetic from dmso stock
[2] = Microsomal stability assay in liver microsomes; assay type: in vitro ADME; conditions: human, pH 7.4
Summary of the method: as §1

Delta opioid (DOR) = Delta opioid (DOR) (Homo sapiens, UniProt P41143); experiment: NIMH PDSP binding screen; conditions: read-out: Inhibition (%) Delta opioid (DOR)
Chain of Delta opioid (DOR) (P41143 whole entry): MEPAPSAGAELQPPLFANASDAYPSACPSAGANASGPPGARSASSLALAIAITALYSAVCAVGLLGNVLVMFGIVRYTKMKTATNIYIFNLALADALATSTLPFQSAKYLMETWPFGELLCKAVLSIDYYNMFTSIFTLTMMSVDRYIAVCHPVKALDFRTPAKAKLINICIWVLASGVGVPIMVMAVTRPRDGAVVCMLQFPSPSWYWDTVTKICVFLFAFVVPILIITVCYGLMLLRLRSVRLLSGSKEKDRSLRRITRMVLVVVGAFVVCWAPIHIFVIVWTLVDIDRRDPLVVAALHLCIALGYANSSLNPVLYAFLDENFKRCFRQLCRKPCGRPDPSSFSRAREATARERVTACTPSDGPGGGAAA

Mu opioid (MOR) = Mu opioid (MOR) (Homo sapiens, UniProt P35372); experiment: NIMH PDSP binding screen; conditions: read-out: Inhibition (%) Mu opioid (MOR)
Chain of Mu opioid (MOR) (P35372 whole entry): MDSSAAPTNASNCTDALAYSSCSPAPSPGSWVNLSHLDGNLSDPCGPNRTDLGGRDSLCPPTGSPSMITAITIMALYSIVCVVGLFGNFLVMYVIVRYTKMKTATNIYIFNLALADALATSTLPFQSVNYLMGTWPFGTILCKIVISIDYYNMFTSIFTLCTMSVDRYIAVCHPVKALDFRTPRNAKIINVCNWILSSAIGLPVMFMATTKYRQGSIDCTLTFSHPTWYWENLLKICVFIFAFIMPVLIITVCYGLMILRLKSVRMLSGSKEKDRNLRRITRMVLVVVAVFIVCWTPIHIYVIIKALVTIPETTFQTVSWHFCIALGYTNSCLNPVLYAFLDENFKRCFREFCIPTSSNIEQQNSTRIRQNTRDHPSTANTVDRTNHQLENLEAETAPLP

5-HT2A = 5-HT2A (Homo sapiens, UniProt P28223); experiment: NIMH PDSP binding screen; conditions: read-out: Inhibition (%) 5-HT2A
Chain of 5-HT2A (P28223 whole entry, species assumed): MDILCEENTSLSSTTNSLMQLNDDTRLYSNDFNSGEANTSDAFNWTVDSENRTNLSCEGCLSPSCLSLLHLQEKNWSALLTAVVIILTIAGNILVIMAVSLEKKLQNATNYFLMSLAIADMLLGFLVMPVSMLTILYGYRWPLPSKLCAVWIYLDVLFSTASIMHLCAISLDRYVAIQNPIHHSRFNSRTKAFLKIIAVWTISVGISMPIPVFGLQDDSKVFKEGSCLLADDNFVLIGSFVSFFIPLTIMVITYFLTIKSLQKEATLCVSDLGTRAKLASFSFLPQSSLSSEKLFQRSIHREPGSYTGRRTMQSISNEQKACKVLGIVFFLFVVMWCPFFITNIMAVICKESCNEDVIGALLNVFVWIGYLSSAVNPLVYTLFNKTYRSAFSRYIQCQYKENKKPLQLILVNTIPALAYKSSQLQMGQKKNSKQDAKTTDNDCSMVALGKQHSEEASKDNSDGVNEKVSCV

Kappa opioid (KOR) = Kappa opioid (KOR) (Homo sapiens, UniProt P41145); experiment: NIMH PDSP binding screen; conditions: read-out: Inhibition (%) Kappa opioid (KOR)
Chain of Kappa opioid (KOR) (P41145 whole entry): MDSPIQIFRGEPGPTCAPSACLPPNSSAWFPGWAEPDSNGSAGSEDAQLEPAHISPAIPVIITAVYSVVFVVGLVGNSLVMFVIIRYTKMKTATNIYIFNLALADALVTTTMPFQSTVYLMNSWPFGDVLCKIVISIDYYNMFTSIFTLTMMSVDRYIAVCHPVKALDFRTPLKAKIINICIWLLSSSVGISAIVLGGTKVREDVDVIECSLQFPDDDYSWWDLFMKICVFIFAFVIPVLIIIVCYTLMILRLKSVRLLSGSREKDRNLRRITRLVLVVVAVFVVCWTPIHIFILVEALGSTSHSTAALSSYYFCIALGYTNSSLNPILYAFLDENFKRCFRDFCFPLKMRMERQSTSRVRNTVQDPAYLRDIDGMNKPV

## O=C(Nc1ccc(-c2cnc3ccccc3n2)cc1)C1CCN(S(=O)(=O)c2ccccc2Cl)CC1 [Compound 4m, 1-((2-chlorophenyl)sulfonyl)-N-(4-(quinoxalin-2-yl)phenyl)piperidine-4-carboxamide]
[1]
  half-life at 1 µM: 26 min
  microsomal CLint at 1 µM: 52.6 µL/min/mg
Rat sEH
  IC50: 300 pM
5-HT2B
  inhibition at 10 µM: -4.41 ± 7.06%
Human sEH
  IC50: 700 pM
Human FAAH
  IC50: 2900 pM
5-HT1B
  inhibition at 10 µM: 22.2 ± 6.67%
Solubility assay
  solubility: 31 to 63 µM (≈ 15.7 to 31.9 µg/mL)
[2]
  half-life at 1 µM: > 60 min
  microsomal CLint at 1 µM: 22.5 µL/min/mg
Delta opioid (DOR)
  inhibition at 10 µM: -0.23 ± 11.9%
Mu opioid (MOR)
  inhibition at 10 µM: -1 ± 1.63%
5-HT2A
  inhibition at 10 µM: 1.96 ± 1.88%
Kappa opioid (KOR)
  inhibition at 10 µM: 5.59 ± 6.57%
